Cneo AK release: Cryptococcus neoformans cell lysis inducers, primary screen, AK release luminescence, single concentration. C. neoformans lysis, adenylate kinase release luminescence, 4 h; normalised: neutral wells 0, clomiphene wells 100. AID 651654, 2012. 360,000 tested, 0.2% active. lysis activity, % at 15 µM;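 active means mean lysis activity across replicates of at least 80%, whatever share of replicates individually reach that level; inactive means mean lysis activity below 80%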
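Signal: Adenylate kinase release luminescence | Assay system: Log-phase Cryptococcus neoformans yeast cells | Input: Cells at 5 × 10^6 per mL | Buffer or medium: Fresh YPD growth medium | Compound: Single dose | Schedule: Static 4 h at 37 °C with compound, 1 h detection | Controls: Clomiphene | Read-out: Luminescence rise reflecting yeast cell lysis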
SKN-1 inh: suppressors of acrylamide-induced Pgst-4::GFP reporter in worms, primary screen, SKN-1 inhibitor project, whole organism, uHTS, GFP/RFP fluorescence ratio, strain VP596. C. elegans VP596 Pgst-4::GFP/RFP ratio, 24 h. inhibition, % at 21.8 µM. 360,000 tested, 0.49% active;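 active means interference check ratio from 0.5 to 1.5 plus GFP to RFP signal ratio inhibition reaching or exceeding a fixed threshold, cut at about 30% in these data, passing the limit was not always enough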
rRNA inh HTS: reduced GFP signal of wild-type E. coli, primary screen, bacterial rRNA inhibitor project, GFP/RFP fluorescence, OD600, single point; AID 720706, 2013; 350,000 tested, 1.6% active; GFP signal change (wild-type ribosome), % (test concentration not listed); E. coli WT GFP vs humanized-ribosome RFP mutants, 24 h; stronger effect = lower value; DMSO median 0, no signal -100;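 active means significant combined selectivity score with lowered wild-type GFP, culture density cut under 30%, mutant RFP and density less affected; inactive means any of these conditions unmet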
MT1-MMP act inh: blockers of MT1-MMP proenzyme processing, primary screen, HT1080 RFP-PRO-GFP cells, GFP/RFP fluorescence | AID 651647, 2012 | GFP/RFP ratio fluorescence, overnight; percent of plate control window, DMSO zero | GFP/RFP ratio change, % at 20 µM | 360,000 tested, 0.061% active | Matrix metalloproteinase-14 (Homo sapiens), P50281;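 active means GFP/RFP ratio change of at least 30% with cell ATP level not reduced by more than half and red fluorescence within 50% of control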
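system = RFP-PRO-GFP reporter HT1080 cells | dosing = 20 µM single dose, 1% DMSO | timing = overnight cell settling, then overnight compound exposure, 37 °C, 5% CO2 | read-out basis = GFP/RFP fluorescence ratio | controls = DMSO and RFP-L50D-GFP cell wells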
iPSC survival up: enhancers of single-cell hiPSC survival, primary screen, ATPlite luminescence; 100% = ROCK inhibitor wells, 0% = DMSO; AID 602274, 2012; 360,000 tested, 0.044% active; survival enhancement, % at 20 µM; in the data active means survival enhancement above about 18%;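 further: cells exposed to compounds for 16 hours before the ATP read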
DAGLB inhibitor: DAGLB lipase inhibitors, primary screen, biochemical, fluorescence, HTS. Diacylglycerol lipase-beta (Homo sapiens), Q8NCG7. HEK293T DAGLB membrane lysate, EnzChek fluorogenic substrate. inhibition, % at 5.17 µM. 340,000 tested, 0.059% active. AID 504411, 2011; in the data active means inhibition above about 34%;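 further: 0% = enzyme with vehicle and 100% = wells lacking enzyme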
Target sequence (Q8NCG7 whole entry, looked up): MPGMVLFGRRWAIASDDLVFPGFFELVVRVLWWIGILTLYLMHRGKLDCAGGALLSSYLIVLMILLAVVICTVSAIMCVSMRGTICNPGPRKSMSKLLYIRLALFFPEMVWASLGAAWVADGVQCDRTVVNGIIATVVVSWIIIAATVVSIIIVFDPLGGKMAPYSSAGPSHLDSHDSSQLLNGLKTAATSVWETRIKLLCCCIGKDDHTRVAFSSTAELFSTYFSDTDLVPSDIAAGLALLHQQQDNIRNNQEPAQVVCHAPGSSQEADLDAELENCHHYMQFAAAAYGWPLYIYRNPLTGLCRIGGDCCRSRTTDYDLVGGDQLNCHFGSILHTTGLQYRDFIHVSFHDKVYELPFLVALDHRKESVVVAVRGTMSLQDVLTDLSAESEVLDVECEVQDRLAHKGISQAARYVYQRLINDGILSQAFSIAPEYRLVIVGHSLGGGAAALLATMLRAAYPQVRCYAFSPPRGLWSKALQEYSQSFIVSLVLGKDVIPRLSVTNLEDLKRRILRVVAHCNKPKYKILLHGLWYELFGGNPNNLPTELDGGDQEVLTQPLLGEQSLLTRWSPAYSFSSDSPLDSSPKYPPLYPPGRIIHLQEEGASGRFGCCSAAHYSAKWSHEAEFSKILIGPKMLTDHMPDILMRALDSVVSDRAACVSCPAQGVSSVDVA
MT1-MMP conf: MT1-MMP activation inhibitors, hit retest, confirmation, single concentration, fluorescence, HT1080 RFP-PRO-GFP cells; shares compounds with MT1-MMP act inh; GFP and RFP fluorescence ratio, overnight; inhibition, % at 20 µM; 200 tested, 10% active; AID 652235, 2013;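 active means inhibition of at least 50% in the primary cell screen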
Active calls of the source: *; / = no result given. The list is not random: actives were taken first. Their share in the collection is about 1.8%.

SMILES | Cneo AK release | SKN-1 inh | rRNA inh HTS | MT1-MMP act inh | iPSC survival up | DAGLB inhibitor | MT1-MMP conf
O=C(O)CSc1nnc(SCc2cccc3ccccc23)s1 | -1 | -10 | / | -4 | 1 | -1 | /
O=C(N[C@H]1CC[C@@H](CCNS(=O)(=O)c2ccccc2)O[C@H]1CO)c1cccc(F)c1 | 2 | / | 0 | / | / | / | /
CN1/C(=C\C(=S)NC(=O)c2ccc([N+](=O)[O-])cc2)C(C)(C)c2ccccc21 | / | 22 | / | 42* | -3 | 2 | 11
COc1ccc(Nc2nc(-c3c[nH]c4ccccc34)cs2)cc1 | / | 4 | / | 33* | 3 | 4 | 8
O=C(O)CC/C(=N\Nc1ccccc1[N+](=O)[O-])c1cccs1 | 3 | 8 | / | 35* | 0 | 18 | 25
CC(=O)N1c2c(cc(Br)cc2S(=O)(=O)N2CCOCC2)CC1C (stereo not drawn) | 0 | 4 | / | -5 | 14 | 0 | /
COc1ccccc1S(=O)(=O)N[C@H]1C=C[C@H](CC(=O)NCc2cc(F)cc(F)c2)O[C@H]1CO | 7 | / | 0 | / | / | / | /
C[C@@H]1CN([C@@H](C)CO)C(=O)c2cc(-c3cccc(C#N)c3)cnc2O[C@@H]1CN(C)C(=O)C1CC1 | 6 | / | 10 | / | / | / | /
C[C@@H]1CN([C@H](C)CO)C(=O)c2cccc(NC(=O)Nc3ccc(C(F)(F)F)cc3)c2O[C@@H]1CN(C)C(=O)Nc1ccc(C(F)(F)F)cc1 | -3 | / | -2 | / | / | / | /
CCCN1C[C@H](C)[C@@H](OC)CN(C)C(=O)c2cc(NC(=O)c3cnccn3)ccc2OC[C@@H]1C | 49 | / | 1 | / | / | / | /
CCc1cc2c(NCc3ccco3)ncnc2s1 | 4 | -8 | / | 34* | -2 | -3 | 12
Cc1ccccc1N=C/C=C1\N(C)c2ccccc2C1(C)C | -1 | 16 | / | 56* | -1 | -4 | 8
Fc1ccc(-c2nnn(Cc3nc4ccccc4s3)n2)cc1 | 0 | 37* | / | 1 | -1 | -9 | /
CCCCOc1cccc(-c2cc(C(=O)NNC(=S)NCC)c3ccccc3n2)c1 | -15 | 12 | / | 39* | -2 | -2 | 6
CCN(CC)c1ccc(/C=C2\C(=O)N(c3nnc(C)c(=O)[nH]3)N=C2C)cc1 | -3 | 25 | -5 | 33* | 0 | 18 | 17
CCC(=NNc1ccc([N+](=O)[O-])cc1[N+](=O)[O-])c1ccccc1 | / | 2 | -3 | 19 | -2 | / | /
COc1ccccc1CNC(=O)C[C@@H]1CC[C@@H](NC(=O)CN(C)C)[C@H](CO)O1 | 2 | / | 1 | / | / | / | /
Cc1cc2cc(CNC(=O)C3CCCC3)ccc2n1C | -2 | 53 | -2 | 35* | 4 | 3 | -5
CN(C)c1ccc(C=c2c3ccccc3n3c2c2c([n+]3C)CCCC2)cc1 | / | 28 | -76 | 82* | -3 | 22 | 57*
Nc1nc(-c2ccc(Cl)cc2)c(N=Nc2ccc(S(=O)(=O)N3CCOCC3)cc2)s1 | -1 | 25 | -9 | 57* | -2 | 8 | 55*
CCOC(=O)N1CCN(S(=O)(=O)c2ccc(C(=O)NNc3nc4c(C)cc(C)cc4s3)cc2)CC1 | 1 | 17 | / | 5 | 0 | / | /
CC1=C([C@H](O)c2ccccc2)[C@H](CO)n2c(=O)n(-c3ccccc3)c(=O)n2C1 | -4 | / | / | / | / | / | /
COC(=O)C1=C(C(=O)OC)SC(=C2C(=S)C(C)(C)N(C(=O)C(C)C)c3ccccc32)S1 | 1 | 9 | / | 31* | -1 | 13 | 25
O=C(C=Cc1cccc(O)c1)c1ccccc1O | -11 | 10 | -35 | 6 | -3 | 0 | /
Cc1ccc(S(=O)(=O)/N=C2\C=C(NS(=O)(=O)c3ccccc3)C(=O)c3ccccc32)c(C)c1 | -2 | -14 | -25 | 39* | 0 | 19 | 29
SMILES | Cneo AK release | SKN-1 inh | rRNA inh HTS | MT1-MMP act inh | iPSC survival up | DAGLB inhibitor | MT1-MMP conf
COc1cc(N(C)C)ccc1C=c1c2ccccc2n2c1cc(-c1ccccc1)[n+]2C | / | 69 | -77 | 65* | -3 | 34 | 65*
C/C=C/c1ccc2c(c1)O[C@@H](CN(C)S(=O)(=O)c1ccc(C)cc1)[C@@H](C)CN([C@H](C)CO)S2(=O)=O | -1 | / | -4 | / | / | / | /
CCCc1ccc(C#N)c(SC2CC(=O)N(c3ccc(OC)cc3)C2=O)n1 (stereo not drawn) | 1 | 1 | -16 | 32* | -2 | 2 | -1
CCN1/C(=C\C=C2\C(=O)N(c3ccccc3)C(=S)N2C)Sc2ccccc21 | / | 64 | 12 | 39* | -3 | 0 | 29
CC(=O)c1cccc(S(=O)(=O)N2CCC(C(=O)NC3CCCC3)CC2)c1 | -1 | 4 | -1 | 40* | 0 | 1 | 1
O=c1oc(-c2ccccc2NS(=O)(=O)c2ccccc2)nc2ccccc12 | 1 | -17 | / | -4 | 0 | 5 | /
CN(C)C(=O)[C@H]1[C@H](CO)[C@H]2Cn3c(ccc(-c4ccccc4F)c3=O)[C@@H]1N2C(=O)c1ccncc1 | 4 | / | 4 | / | / | / | /
C=CCN=c1scc(-c2ccccc2)n1/N=C/c1ccccn1 | -4 | 7 | -47 | 2 | -3 | -8 | /
Cc1cc2ccccc2n1CCNC(=O)C(C)Oc1ccccc1 (stereo not drawn) | 1 | 36 | -3 | 38* | -1 | 6 | 5
O=C(CN1CCCC1)N1CCCc2c1c(=O)oc1ccc(OCc3ccccc3)cc21 | 1 | 21 | / | 51* | -3 | -1 | 8
CC(=O)N1[C@@H]2Cn3c(cccc3=O)[C@H]1[C@@H](C(=O)N[C@@H](C)c1ccccc1)[C@@H]2CO | / | / | 4 | / | / | / | /
Cc1cccc(NC(=S)NCc2ccc3c(c2)cc(C)n3C)c1C | 1 | 37 | -11 | 41* | -4 | 10 | 8
Cc1ccc(/C=C/c2nnc(-c3cccs3)o2)cc1 | 0 | 19 | / | / | 2 | -16 | /
Cc1cccc(CSc2nc3[nH]ncc3c(=O)[nH]2)c1 | / | 16 | 0 | 35* | -2 | -1 | 11
